# Results from PMC4765894 (Journal of Medicinal Chemistry, 2015).
# “Also recorded” adds a separate entry of the source.
# How the values were obtained:
# HIF-1 = assay: Dual luciferase-reporter assay; type: cell-based, human; conditions: HEK-293T, 24 h; for IC50: Homo sapiens
# Procedure, shortened: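 HEK-293T seeded at 5 × 10^3 cells/well, attached 24 h, then transiently co-transfected with a firefly reporter carrying five HRE copies from the human VEGF promoter and a Renilla plasmid (pRL-SV40). Cells were then exposed to serially diluted test compound under 1% O2 for 24 h. Dual-Glo firefly read, then Stop & Glo Renilla read (10 min each). Firefly normalized to Renilla; three independent experiments.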
# HIF-1α [1] = assay: Western blot of HIF-1α expression in HEK-293T cells under hypoxia; type: cell-based, human; conditions: 1 μM, hypoxia (1% O2), 24 h
# Procedure, shortened: (§1)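 HEK-293T cells were held under hypoxia (1% O2) for 24 h with or without test compound at 1 μM, with a normoxic comparison. Total protein lysates were resolved by SDS-PAGE and transferred to nitrocellulose. Membranes were blocked 30 min at room temperature in 5% skim milk/TBS-0.1% Tween-20, then given primary antibody overnight at 4 °C and HRP secondary 1 h at room temperature. Detection was chemiluminescent, with β-actin as internal control.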
# HIF-1β = assay: Western blot of HIF-1β expression in HEK-293T cells under hypoxia; type: cell-based, human; conditions: 1 μM, 24 h
# Procedure, shortened: as §1
# [2] = tested on: cyclin-dependent kinase 6 (Cdk6); assay: Western blot of Cdk6; type: cell-based, human; conditions: 1 μM, hypoxic conditions, 24 h
# Procedure, shortened: as §1
# VEGF mRNA = assay: Real-time PCR of VEGF mRNA under hypoxia; type: cell-based, human; conditions: 1 μM, hypoxic conditions, 24 h, normalized against β-actin
# Procedure, shortened: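 Cells were given test compound at 1 μM under hypoxic conditions for 24 h, with normoxic and hypoxic controls. Total RNA was extracted with TRIzol and cDNA made with MMLV reverse transcriptase. SYBR Green real-time PCR used 10-fold diluted cDNA and gene-specific primers: 2 min 50 °C, 10 min 95 °C, then 40 cycles of 15 s 95 °C and 1 min 60 °C. Mean CT values were normalized to β-actin; triplicate runs, averaged.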
# HIF-1α [3] = conditions: 4T1 cells, hypoxic conditions, concentrations between 10 and 100 nM; cited from earlier work
# VEGF secretion = conditions: cited from earlier work
IC50 (HIF-1) [µM],Compound,expression level of HIF-1α (HIF-1α [1]),regulation of HIF-1β (HIF-1β),protein level of Cdk6 [2],other results
> 10000,COc1ccc(C(=O)COc2cc(C(=O)[C@@H](C)Oc3ccc([C@H]4O[C@H](c5ccc(O[C@H](C)C(=O)c6ccc(OC)c(OCC(=O)c7ccc(OC)c(OC)c7)c6)c(OC)c5)[C@H](C)[C@H]4C)cc3OC)ccc2OC)cc1OC [MA02],,,,HIF-1 inhibitory activity in luciferase assay (in words) (HIF-1; hypoxia (1% O2)): almost inactive
,"COc1ccc([C@@H](O)[C@@H](C)Oc2ccc([C@H]3O[C@H](c4ccc(OC)c(OC)c4)[C@H](C)[C@H]3C)cc2OC)cc1OC [MA04, 4-O-methylsaucerneol]",significantly down-regulated; also recorded: inhibit the expression,did not regulate,decreased,VEGF mRNA levels (VEGF mRNA): significantly reduced
,COc1ccc(C(=O)COc2ccc([C@H]3O[C@H](c4ccc(OCC(=O)c5ccc(OC)c(OC)c5)c(OC)c4)[C@H](C)[C@H]3C)cc2OC)cc1OC [MA07],significantly down-regulated; also recorded: inhibit the expression,did not regulate,decreased,
,COc1cc([C@H]2O[C@H](c3ccc(O[C@H](C)C(=O)c4ccccc4)c(OC)c3)[C@H](C)[C@H]2C)ccc1O[C@H](C)C(=O)c1ccccc1 [MA11],significantly down-regulated; also recorded: inhibit the expression,did not regulate,decreased,
0.73,C#CCOc1cc(C(=O)[C@@H](C)Oc2ccc([C@H]3O[C@H](c4ccc(O[C@H](C)C(=O)c5ccc(C6(C(F)(F)F)N=N6)cc5)c(OC)c4)[C@H](C)[C@H]3C)cc2OC)ccc1OC [MA13],,,,
2.32,COc1ccc(C(=O)[C@@H](C)Oc2ccc([C@H]3O[C@H](c4ccc(O[C@H](C)C(=O)c5ccc(C6(C(F)(F)F)N=N6)cc5)c(OC)c4)[C@H](C)[C@H]3C)cc2OC)cc1OCCOCCOCCNC(=O)CCCC[C@@H]1SC[C@@H]2NC(=O)N[C@@H]21 [MA14],,,,
0.011 ± 0.003,"COc1ccc([C@@H](O)[C@@H](C)Oc2ccc([C@H]3O[C@H](c4ccc(O[C@H](C)[C@H](O)c5ccc(OC)c(OC)c5)c(OC)c4)[C@H](C)[C@H]3C)cc2OC)cc1OC [compound 1, manassantin A, reference compound]",inhibit the expression,did not regulate,,hypoxia-induced HIF-1α expression (HIF-1α [3]): significantly inhibited; HIF-1 regulated VEGF secretion (VEGF secretion): dramatically reduced
